Data as given in ChEMBL document CHEMBL4406834, “Phenylthiazoles with nitrogenous side chain: An approach to overcome molecular obesity” (Eur J Med Chem, 2019).
In brackets after ≈: the same amount, converted by molar mass. Activity calls are given as the source filed them. No cut-off for these calls is given here.

Key:
[1] = tested on: Staphylococcus aureus; assay: Antibacterial activity against methicillin-resistant Staphylococcus aureus NRS384 USA300 after 18 to 20 hrs by broth microdilution assay; assay type: functional
Procedure, shortened: (§1)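 Broth microdilution per CLSI. Strains grown aerobically overnight on tryptone soy agar at 37 °C, adjusted to 0.5 McFarland, then diluted in cation-adjusted Mueller-Hinton broth to about 5 × 10^5 CFU/mL. Compounds (10 mg/mL DMSO stocks) serially diluted. Incubated aerobically at 37 °C for 18-20 h. MIC is the lowest concentration with no visible growth.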

[2] = tested on: Staphylococcus aureus; assay: Antibacterial activity against methicilline-resistant Staphylococcus aureus NRS384 USA300 after 18 to 20 hrs by CLSI-based broth microdilution assay; assay type: functional; procedure, shortened: as §1
[3] = tested on: Staphylococcus aureus; assay: Bactericidal activity against vancomycin-resistant Staphylococcus aureus 10 incubated for 18 to 20 hrs followed by replating on tryptic soy agar plate and further incubated for 18 to 24 hrs by CLSI-based broth microdilution assay; assay type: functional
Procedure, shortened: (§2)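 MBC: after the broth microdilution MIC (CAMHB, ~5 × 10^5 CFU/mL, 37 °C, 18-20 h), 4 µL from wells without growth plated onto tryptic soy agar. Plates incubated 37 °C for 18-20 h. MBC is the lowest concentration giving 99.9% reduction in growth.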

[4] = tested on: Staphylococcus aureus; assay: Antibacterial activity against methicilline-sensitive Staphylococcus aureus NRS-107 after 18 to 20 hrs by CLSI-based broth microdilution assay; assay type: functional; procedure, shortened: as §1
[5] = tested on: Listeria monocytogenes; assay: Antibacterial activity against Listeria monocytogenes ATCC 19111 after 18 to 20 hrs by CLSI-based broth microdilution assay; assay type: functional
[6] = tested on: Enterococcus faecium; assay: Bactericidal activity against vancomycin-resistant Enterococcus faecium ATCC 700221 incubated for 18 to 20 hrs followed by replating on tryptic soy agar plate and further incubated for 18 to 24 hrs by CLSI-based broth microdilution assay; assay type: functional; procedure, shortened: as §2
[7] = tested on: Staphylococcus aureus; assay: Antibacterial activity against Staphylococcus aureus ATCC BAA42 after 18 to 20 hrs by CLSI-based broth microdilution assay; assay type: functional; procedure, shortened: as §1
[8] = tested on: Staphylococcus aureus; assay: Antibacterial activity against methicilline-resistant Staphylococcus aureus NRS-119 after 18 to 20 hrs by CLSI-based broth microdilution assay; assay type: functional; procedure, shortened: as §1
[9] = tested on: Staphylococcus aureus; assay: Antibacterial activity against vancomycin-resistant Staphylococcus aureus 12 after 18 to 20 hrs by CLSI-based broth microdilution assay; assay type: functional; procedure, shortened: as §1
[10] = tested on: Staphylococcus aureus; assay: Bactericidal activity against methicilline-resistant Staphylococcus aureus NRS-119 incubated for 18 to 20 hrs followed by replating on tryptic soy agar plate and further incubated for 18 to 24 hrs by CLSI-based broth microdilution assay; assay type: functional; procedure, shortened: as §2
[11] = tested on: Staphylococcus aureus; assay: Bactericidal activity against vancomycin-resistant Staphylococcus aureus 12 incubated for 18 to 20 hrs followed by replating on tryptic soy agar plate and further incubated for 18 to 24 hrs by CLSI-based broth microdilution assay; assay type: functional; procedure, shortened: as §2
[12] = tested on: Streptococcus pneumoniae; assay: Bactericidal activity against methicillin-resistant Streptococcus pneumoniae ATCC 700677 incubated for 18 to 20 hrs followed by replating on tryptic soy agar plate and further incubated for 18 to 24 hrs by CLSI-based broth microdilution assay; assay type: functional; procedure, shortened: as §2
[13] = tested on: Staphylococcus aureus; assay: Bactericidal activity against methicilline-sensitive Staphylococcus aureus NRS-107 incubated for 18 to 20 hrs followed by replating on tryptic soy agar plate and further incubated for 18 to 24 hrs by CLSI-based broth microdilution assay; assay type: functional; procedure, shortened: as §2
[14] = tested on: Staphylococcus aureus; assay: Bactericidal activity against methicilline-resistant Staphylococcus aureus NRS123 USA400 incubated for 18 to 20 hrs followed by replating on tryptic soy agar plate and further incubated for 18 to 24 hrs by CLSI-based broth microdilution assay; assay type: functional; procedure, shortened: as §2
[15] = tested on: Staphylococcus aureus; assay: Antibacterial activity against methicilline-resistant Staphylococcus aureus NRS386 USA700 after 18 to 20 hrs by CLSI-based broth microdilution assay; assay type: functional; procedure, shortened: as §1
[16] = tested on: Staphylococcus aureus; assay: Antibacterial activity against methicilline-resistant Staphylococcus aureus NRS123 USA400 after 18 to 20 hrs by CLSI-based broth microdilution assay; assay type: functional; procedure, shortened: as §1
[17] = tested on: Staphylococcus aureus; assay: Antibacterial activity against vancomycin-resistant Staphylococcus aureus 10 after 18 to 20 hrs by CLSI-based broth microdilution assay; assay type: functional; procedure, shortened: as §1
[18] = tested on: Staphylococcus aureus; assay: Antibacterial activity against methicilline-resistant Staphylococcus aureus NRS385 USA500 after 18 to 20 hrs by CLSI-based broth microdilution assay; assay type: functional; procedure, shortened: as §1
[19] = tested on: Streptococcus pneumoniae; assay: Bactericidal activity against cephalosporin-resistant Streptococcus pneumoniae ATCC 51916 incubated for 18 to 20 hrs followed by replating on tryptic soy agar plate and further incubated for 18 to 24 hrs by CLSI-based broth microdilution assay; assay type: functional; procedure, shortened: as §2
[20] = tested on: Staphylococcus aureus; assay: Antibacterial activity against methicilline-sensitive Staphylococcus aureus ATCC 6538 after 18 to 20 hrs by CLSI-based broth microdilution assay; assay type: functional; procedure, shortened: as §1
[21] = tested on: Staphylococcus epidermidis; assay: Bactericidal activity against methicillin-resistant Staphylococcus epidermidis NRS101 incubated for 18 to 20 hrs followed by replating on tryptic soy agar plate and further incubated for 18 to 24 hrs by CLSI-based broth microdilution assay; assay type: functional
[22] = tested on: Staphylococcus aureus; assay: Bactericidal activity against methicilline-sensitive Staphylococcus aureus ATCC 6538 incubated for 18 to 20 hrs followed by replating on tryptic soy agar plate and further incubated for 18 to 24 hrs by CLSI-based broth microdilution assay; assay type: functional; procedure, shortened: as §2
[23] = tested on: Staphylococcus epidermidis; assay: Antibacterial activity against methicillin-resistant Staphylococcus epidermidis NRS101 after 18 to 20 hrs by CLSI-based broth microdilution assay; assay type: functional; procedure, shortened: as §1
[24] = tested on: Enterococcus faecium; assay: Antibacterial activity against vancomycin-resistant Enterococcus faecium ATCC 700221 after 18 to 20 hrs by CLSI-based broth microdilution assay; assay type: functional; procedure, shortened: as §1
[25] = tested on: Staphylococcus aureus; assay: Bactericidal activity against methicilline-resistant Staphylococcus aureus NRS386 USA700 incubated for 18 to 20 hrs followed by replating on tryptic soy agar plate and further incubated for 18 to 24 hrs by CLSI-based broth microdilution assay; assay type: functional; procedure, shortened: as §2
[26] = tested on: Listeria monocytogenes; assay: Bactericidal activity against Listeria monocytogenes ATCC 19111 incubated for 18 to 20 hrs followed by replating on tryptic soy agar plate and further incubated for 18 to 24 hrs by CLSI-based broth microdilution assay; assay type: functional
[27] = tested on: Staphylococcus aureus; assay: Bactericidal activity against Staphylococcus aureus ATCC BAA42 incubated for 18 to 20 hrs followed by replating on tryptic soy agar plate and further incubated for 18 to 24 hrs by CLSI-based broth microdilution assay; assay type: functional; procedure, shortened: as §2
[28] = tested on: Staphylococcus aureus; assay: Bactericidal activity against methicilline-resistant Staphylococcus aureus NRS384 USA300 incubated for 18 to 20 hrs followed by replating on tryptic soy agar plate and further incubated for 18 to 24 hrs by CLSI-based broth microdilution assay; assay type: functional; procedure, shortened: as §2
[29] = tested on: Staphylococcus aureus; assay: Bactericidal activity against methicilline-resistant Staphylococcus aureus NRS385 USA500 incubated for 18 to 20 hrs followed by replating on tryptic soy agar plate and further incubated for 18 to 24 hrs by CLSI-based broth microdilution assay; assay type: functional; procedure, shortened: as §2
[30] = tested on: Enterococcus faecalis; assay: Bactericidal activity against vancomycin-resistant Enterococcus faecalis ATCC 51299 incubated for 18 to 20 hrs followed by replating on tryptic soy agar plate and further incubated for 18 to 24 hrs by CLSI-based broth microdilution assay; assay type: functional; procedure, shortened: as §2
[31] = tested on: Staphylococcus aureus; assay: Antibiofilm activity against methicillin resistant Staphylococcus aureus NRS384 USA300 assessed as disruption of matured biofilm formation at 4 x MIC incubated for 24 hrs by crystal violet staining based spectrophotometric analysis; assay type: functional, organism-based
Procedure, shortened: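 MRSA USA300 overnight culture diluted 1:100 in tryptic soy broth + 1% glucose. Biofilm formed for 24 h at 37 °C. Planktonic cells removed, then compounds added at 256 to 2 µg/mL in TSB for 24 h at 37 °C. Wells washed with PBS, stained with 0.1% crystal violet for 30 min, destained with ethanol, read at OD595. Percent eradication relative to DMSO; unpaired t test.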

[32] = tested on: Enterococcus faecalis; assay: Antibacterial activity against vancomycin-resistant Enterococcus faecalis ATCC 51299 after 18 to 20 hrs by CLSI-based broth microdilution assay; assay type: functional; procedure, shortened: as §1
[33] = tested on: Streptococcus pneumoniae; assay: Antibacterial activity against cephalosporin-resistant Streptococcus pneumoniae ATCC 51916 after 18 to 20 hrs by CLSI-based broth microdilution assay; assay type: functional; procedure, shortened: as §1
[34] = tested on: Streptococcus pneumoniae; assay: Antibacterial activity against methicillin-resistant Streptococcus pneumoniae ATCC 700677 after 18 to 20 hrs by CLSI-based broth microdilution assay; assay type: functional; procedure, shortened: as §1
[35] = tested on: Staphylococcus aureus; assay: Antibacterial activity against intracellular methicillin resistant Staphylococcus aureus USA400 infected in mouse J774 cells assessed as intracellular bacterial cells at 2 times MIC concentration incubated for 24 hrs followed by re-plating on TSA plate for 18 to 22 hrs by serial dilution method; assay type: functional, organism-based
Procedure, shortened: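 J774 murine macrophages in DMEM + 10% FBS, 37 °C, 5% CO2, infected with MRSA USA400 at MOI ~10:1 for 1 h. Washed with gentamicin 100 µg/mL to kill extracellular bacteria. […] Cells lysed with 0.1% Triton-X, serially diluted in PBS, plated on TSA for 18-22 h, CFU counted. One-way ANOVA with Dunnett's test.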

[36] = tested on: Staphylococcus aureus; assay: Bactericidal activity against methicillin-resistant Staphylococcus aureus USA400 assessed as reduction in bacterial burden at 5 times MIC after 24 hrs by time kill assay; assay type: functional, organism-based

| SMILES | MIC [1] [µg/mL] | MBC [3] [µg/mL] | MIC [5] [µg/mL] | MBC [6] [µg/mL] | MIC [7] [µg/mL] | MIC [9] [µg/mL] | MBC [10] [µg/mL] | MBC [11] [µg/mL] | MBC [12] [µg/mL] | MBC [13] [µg/mL] | MBC [14] [µg/mL] | MIC [17] [µg/mL] | MBC [19] [µg/mL] | MBC [22] [µg/mL] | MIC [24] [µg/mL] | MBC [25] [µg/mL] | MBC [27] [µg/mL] | MBC [28] [µg/mL] | MBC [29] [µg/mL] | MBC [30] [µg/mL] | further results |
| --- | --- | --- | --- | --- | --- | --- | --- | --- | --- | --- | --- | --- | --- | --- | --- | --- | --- | --- | --- | --- | --- |
| C/C(=N\NC(=N)N)c1sc(-c2ccc(N3CCC(Br)CC3)cc2)nc1C | 8 (≈ 18.4 µM) | – | – | – | – | – | – | – | – | – | – | – | – | – | – | – | – | – | – | – | – |
| CC(=O)NC[C@H]1CN(c2ccc(N3CCOCC3)c(F)c2)C(=O)O1 [LINEZOLID] | 1 (≈ 2.96 µM) | > 64 | ≤ 0.5 | 16 (≈ 47.4 µM) | 1 (≈ 2.96 µM) | 1 (≈ 2.96 µM) | > 64 | 64 (≈ 190 µM) | 16 (≈ 47.4 µM) | 64 (≈ 190 µM) | 64 (≈ 190 µM) | 1 (≈ 2.96 µM) | 32 (≈ 94.9 µM) | 16 (≈ 47.4 µM) | 1 (≈ 2.96 µM) | 16 (≈ 47.4 µM) | 16 (≈ 47.4 µM) | 32 (≈ 94.9 µM) | 32 (≈ 94.9 µM) | 16 (≈ 47.4 µM) | MIC [2]: 1 µg/mL (≈ 2.96 µM); MIC [4]: 1 µg/mL (≈ 2.96 µM); MIC [8]: 64 µg/mL (≈ 190 µM); MIC [15]: 1 µg/mL (≈ 2.96 µM); MIC [16]: 1 µg/mL (≈ 2.96 µM); MIC [18]: 1 µg/mL (≈ 2.96 µM); MIC [20]: 1 µg/mL (≈ 2.96 µM); MBC [21]: 8 µg/mL (≈ 23.7 µM); MIC [23]: 0.5 µg/mL (≈ 1.48 µM); MBC [26]: 32 µg/mL (≈ 94.9 µM) |
| C/C(=N\NC(=N)N)c1sc(-c2ccc(N3CCSCC3)cc2)nc1C | 32 (≈ 85.4 µM) | – | – | – | – | – | – | – | – | – | – | – | – | – | – | – | – | – | – | – | – |
| CN[C@H](CC(C)C)C(=O)N[C@H]1C(=O)N[C@@H](CC(N)=O)C(=O)N[C@H]2C(=O)N[C@H]3C(=O)N[C@H](C(=O)N[C@H](C(=O)O)c4cc(O)cc(O)c4-c4cc3ccc4O)[C@H](O)c3ccc(c(Cl)c3)Oc3cc2cc(c3O[C@@H]2O[C@H](CO)[C@@H](O)[C@H](O)[C@H]2O[C@H]2C[C@](C)(N)[C@H](O)[C@H](C)O2)Oc2ccc(cc2Cl)[C@H]1O [VANCOMYCIN] | – | > 64 | 0.5 (≈ 0.345 µM) | > 64 | ≤ 0.5 | > 64 | 1 (≈ 0.69 µM) | > 64 | 1 (≈ 0.69 µM) | 1 (≈ 0.69 µM) | 1 (≈ 0.69 µM) | > 64 | 1 (≈ 0.69 µM) | 1 (≈ 0.69 µM) | > 64 | 1 (≈ 0.69 µM) | ≤ 0.5 | 1 (≈ 0.69 µM) | 1 (≈ 0.69 µM) | 64 (≈ 44.2 µM) | inhibition [31]: inactive; MIC [32]: 32 µg/mL (≈ 22.1 µM); MIC [33]: 0.5 µg/mL (≈ 0.345 µM); MIC [34]: 1 µg/mL (≈ 0.69 µM); inhibition [35]: inactive; inhibition [36]: Active |
